Legend:
[1] = Cytotoxicity against African green monkey Vero E6 cells assessed as cell viability incubated for 5 days by neutral red uptake based microplate reader method; assay type: toxicity, Vero C1008; details: chlorocebus sabaeus, time 5 day
Summary of the method: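 Vero E6 cells seeded and grown for 24 h, then washed. Serial compound dilutions added in serum-free medium for 5 days at 37 °C. Neutral red (40 μg/mL) taken up for 2–4 h, with absorbance read at 540 nm. CC50 from variable-slope dose-response fit.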

SARS-CoV-2 = assay: Antiviral activity against SARS-Cov-2 USA-WA1/2020 isolate infected in African green monkey Vero E6 cells measured after 48 hrs of postinfection by immunofluorescence assay; assay type: functional, organism-based; details: Severe acute respiratory syndrome coronavirus 2, USA-WA1/2020, Vero C1008, 48 h
[2] = Selectivity Index, ratio of CC50 for african green monkey vero E6 cells to EC50 for antiviral activity against SARS-Cov-2 USA-WA1/2020 isolate infected in African green monkey Vero E6 cells; assay type: toxicity, Vero C1008; details: read-out: Ratio CC50/EC50
[3] = molecular target: T1, Replicase polyprotein 1ab (Severe acute respiratory syndrome coronavirus 2, UniProt P0DTD1); assay: Non-covalent inhibition of SARS-Cov-2 -Mpro incubated for 30 mins using FRET substrate measured for 1 hr by FRET-based enzymatic assay
[4] = Covalent inhibition of Enterovirus-D68 3Cpro incubated for 30 mins using FRET substrate measured for 1 hr by FRET-based enzymatic assay
Summary of the method: (§1)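 Reaction started with the corresponding peptide FRET substrate (final 10 μM) and read at ex 360/em 460 nm at 30 °C for 1 h. Initial velocity taken by linear regression over the first 15 min.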

[5] = Covalent inhibition of Enterovirus-A17 2Apro incubated for 30 mins using FRET substrate measured for 1 hr by FRET-based enzymatic assay; summary of the method: as §1
[6] = Covalent inhibition of Enterovirus-A17 3Cpro incubated for 30 mins using FRET substrate measured for 1 hr by FRET-based enzymatic assay; summary of the method: as §1
[7] = Covalent inhibition of SARS-Cov -Mpro incubated for 30 mins using FRET substrate measured for 1 hr by FRET-based enzymatic assay; parameters: species or system Severe acute respiratory syndrome-related coronavirus
Procathepsin L [8] = molecular target: T2, Procathepsin L (Homo sapiens, UniProt P07711); assay: Covalent inhibition of Cathepsin L (unknown origin) incubated for 30 mins using FRET substrate measured for 1 hr by FRET-based enzymatic assay
[9] = Covalent inhibition of HCoV-OC43 -Mpro incubated for 30 mins using FRET substrate measured for 1 hr by FRET-based enzymatic assay; parameters: species or system unidentified human coronavirus
[10] = molecular target: T3, Calpain-1 catalytic subunit (Homo sapiens, UniProt P07384); assay: Covalent inhibition of Calpain 1 (unknown origin) incubated for 1 hr by FRET-based enzymatic assay
T3 sequence (P07384 whole entry): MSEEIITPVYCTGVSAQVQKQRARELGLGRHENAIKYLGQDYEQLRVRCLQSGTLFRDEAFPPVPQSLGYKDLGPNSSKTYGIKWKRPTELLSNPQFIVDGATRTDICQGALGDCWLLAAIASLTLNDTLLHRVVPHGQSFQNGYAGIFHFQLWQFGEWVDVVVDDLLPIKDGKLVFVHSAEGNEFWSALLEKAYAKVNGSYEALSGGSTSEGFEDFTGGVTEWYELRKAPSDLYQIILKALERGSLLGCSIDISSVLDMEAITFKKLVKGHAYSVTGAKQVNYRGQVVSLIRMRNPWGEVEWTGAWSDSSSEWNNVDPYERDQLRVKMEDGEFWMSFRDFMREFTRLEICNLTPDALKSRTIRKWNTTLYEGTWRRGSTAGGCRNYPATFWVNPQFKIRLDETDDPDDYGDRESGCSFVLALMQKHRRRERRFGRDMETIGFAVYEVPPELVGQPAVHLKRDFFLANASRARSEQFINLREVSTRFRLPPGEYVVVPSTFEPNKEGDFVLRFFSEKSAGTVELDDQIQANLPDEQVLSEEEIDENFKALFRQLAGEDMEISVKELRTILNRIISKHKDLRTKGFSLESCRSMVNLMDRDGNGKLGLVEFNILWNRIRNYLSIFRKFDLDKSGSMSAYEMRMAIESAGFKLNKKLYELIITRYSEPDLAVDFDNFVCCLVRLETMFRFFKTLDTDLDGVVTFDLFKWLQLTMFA
Summary of the method: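 Calpain 1 in buffer of 50 mM HEPES, 50 mM NaCl, 10 mM DTT and 5 mM CaCl2 (pH 7.5), with test compound at serial concentrations. The reaction is started with N-succinyl-Leu-Leu-Val-Tyr-AMC (4 mM stock). Fluorescence (ex 360, em 460 nm) is read for 1 h at 30 °C.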

[11] = Covalent inhibition of MERS-CoV -Mpro incubated for 30 mins using FRET substrate measured for 1 hr by FRET-based enzymatic assay; parameters: species or system Middle East respiratory syndrome-related coronavirus
[12] = Covalent inhibition of Enterovirus-D68 2Apro incubated for 30 mins using FRET substrate measured for 1 hr by FRET-based enzymatic assay; summary of the method: as §1
[13] = molecular target: T1, Replicase polyprotein 1ab; assay: Stabilization in SARS-CoV-2 MPro assessed as binding constant incubated for 30 mins in presence of DTT by thermal shift binding assay
Summary of the method: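 3 μM SARS-CoV-2 Mpro in Mpro reaction buffer with 4 mM DTT, incubated with varying compound concentrations for 30 min at 30 °C. SYPRO orange added and melt run from 20 to 90 °C at 0.05 °C/s. Tm plotted against concentration and fitted to one-site binding to give apparent Kd.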

Procathepsin L [14] = molecular target: T2, Procathepsin L; assay: Non-covalent inhibition of Cathepsin L (unknown origin) incubated for 30 mins using FRET substrate measured for 1 hr by FRET-based enzymatic assay
Summary of the method: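 Cathepsin L activated for 30 min at 30 °C in 20 mM sodium acetate, 1 mM EDTA, 5 mM DTT, pH 5.5. 300 pM enzyme preincubated with compound for 30 min at 30 °C.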

[15] = molecular target: T3, Calpain-1 catalytic subunit; assay: Non-covalent inhibition of Calpain 1 (unknown origin) incubated for 1 hr by FRET-based enzymatic assay
Summary of the method: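 Calpain 1 in 50 mM HEPES, 50 mM NaCl, 10 mM DTT, 5 mM CaCl2, pH 7.5. Reaction started with N-succinyl-Leu-Leu-Val-Tyr-AMC (4 mM stock).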

[16] = Non-covalent inhibition of SARS-Cov -Mpro incubated for 30 mins using FRET substrate measured for 1 hr by FRET-based enzymatic assay; parameters: species or system Severe acute respiratory syndrome-related coronavirus
[17] = molecular target: T1, Replicase polyprotein 1ab; assay: Non-covalent inhibition of SARS-Cov-2 PLpro incubated for 30 mins using FRET substrate measured for 1 hr by FRET-based enzymatic assay

T2 sequence (P07711 whole entry): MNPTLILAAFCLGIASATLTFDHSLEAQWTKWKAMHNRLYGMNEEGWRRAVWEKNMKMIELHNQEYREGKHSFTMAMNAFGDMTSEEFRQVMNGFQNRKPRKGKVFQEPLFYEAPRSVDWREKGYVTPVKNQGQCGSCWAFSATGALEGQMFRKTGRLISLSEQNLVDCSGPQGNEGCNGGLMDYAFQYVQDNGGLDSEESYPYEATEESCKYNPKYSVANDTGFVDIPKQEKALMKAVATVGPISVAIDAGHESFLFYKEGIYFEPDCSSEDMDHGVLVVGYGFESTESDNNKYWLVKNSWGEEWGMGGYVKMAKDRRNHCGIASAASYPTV

Structure (SMILES): C[C@H](NC(=O)C(c1cccnc1)N(C(=O)c1cnco1)c1ccc(-c2ccccc2)cc1)c1ccccc1 (some centres undefined)
- CC50 at 120 h [1]: 67 µM

Structure (SMILES): O=C(NCCCc1ccccc1)C(c1cccnc1)N(C(=O)c1ccco1)c1ccc(-c2ccccc2)cc1 (centres undefined)
- EC50 (SARS-CoV-2): 2.04 µM
- CC50 at 120 h [1]: > 200 µM
- selectivity ratio [2]: > 98

Structure (SMILES): C[C@H](NC(=O)C(c1cccnc1)N(C(=O)c1ccco1)c1ccc(-n2cccc2)cc1)c1ccccc1 (some centres undefined)
- EC50 (SARS-CoV-2): 1.73 µM
- CC50 at 120 h [1]: > 200 µM
- selectivity ratio [2]: > 116

Structure (SMILES): CC(C)(C)CC(C)(C)NC(=O)C(c1cccnc1)N(C(=O)c1ccco1)c1ccc(C(C)(C)C)cc1 (centres undefined)
- IC50 [3]: > 20 µM

Structure (SMILES): C[C@H](NC(=O)C(c1cnccn1)N(C(=O)c1c[nH]cn1)c1ccc(-c2ccccc2)cc1)c1ccccc1 (some centres undefined)
- EC50 (SARS-CoV-2): 4.54 µM
- CC50 at 120 h [1]: 148 µM
- selectivity ratio [2]: 32.6

Structure (SMILES): O=C(NC1CCCC1)C(c1cccnc1)N(C(=O)c1ccco1)c1ccc(-c2ccccc2)cc1 (centres undefined)
- CC50 at 120 h [1]: > 200 µM
- IC50 [3]: 4.1 µM

Structure (SMILES): Cc1cccc(C)c1NC(=O)C(c1cccnc1)N(C(=O)c1ccco1)c1ccc(C(C)(C)C)cc1 (centres undefined)
- IC50 [3]: > 20 µM

Structure (SMILES): CC(C)(C)CC(C)(C)NC(=O)C(c1cccnc1)N(C(=O)c1ccco1)c1ccc(-c2ccccc2)cc1 (centres undefined)
- CC50 at 120 h [1]: 148 µM
- IC50 [3]: 2.14 µM

Structure (SMILES): C[C@H](NC(=O)C(c1cccnc1)N(C(=O)c1ccco1)c1ccc([Si](C)(C)C)cc1)c1ccccc1 (some centres undefined)
- CC50 at 120 h [1]: 19.4 µM

Structure (SMILES): C[C@H](NC(=O)C(c1cccnc1)N(C(=O)c1ccco1)c1ccc(C2CCCCC2)cc1)c1ccccc1 (some centres undefined)
- CC50 at 120 h [1]: 9.61 µM

Structure (SMILES): C[C@H](NC(=O)C(c1cccnc1)N(C(=O)c1ccco1)c1ccc(-c2ccco2)cc1)c1ccccc1 (some centres undefined)
- CC50 at 120 h [1]: 56.4 µM

Structure (SMILES): CC(C)(C)NC(=O)C(c1cnccn1)N(C(=O)c1ccco1)c1ccc(C(C)(C)C)cc1 (centres undefined)
- CC50 at 120 h [1]: 138 µM

Structure (SMILES): CC(C)(C)NC(=O)C(c1cncnc1)N(C(=O)c1ccco1)c1ccc(C(C)(C)C)cc1 (centres undefined)
- IC50 [3]: > 20 µM

Structure (SMILES): C[C@H](NC(=O)C(c1cnccn1)N(C(=O)c1ccco1)c1ccc(-c2ccccc2)cc1)c1ccccc1 (some centres undefined)
- EC50 (SARS-CoV-2): 0.82 µM
- CC50 at 120 h [1]: > 200 µM
- selectivity ratio [2]: > 244

Structure (SMILES): C[C@H](NC(=O)C(c1cccnc1)N(C(=O)c1ccco1)c1ccc(-c2cccs2)cc1)c1ccccc1 (some centres undefined)
- CC50 at 120 h [1]: 89.6 µM
- IC50 [3]: 0.56 µM

Structure (SMILES): C[C@H](NC(=O)C(c1cccnc1)N(C(=O)c1ccno1)c1ccc(-c2ccccc2)cc1)c1ccccc1 (some centres undefined)
- CC50 at 120 h [1]: > 200 µM

Structure (SMILES): CC(C)C[C@H](NC(=O)OCc1ccccc1)C(=O)N[C@@H](C[C@@H]1CCNC1=O)C(O)S(=O)(=O)O (some centres undefined)
- EC50 (SARS-CoV-2): 1.51 µM
- IC50 [4]: ≤ 0.16 µM
- IC50 [5]: > 50 µM
- IC50 [6]: ≤ 0.16 µM
- IC50 [7]: ≤ 0.16 µM
- IC50 (Procathepsin L [8]): ≤ 0.074 µM
- IC50 [9]: ≤ 0.16 µM
- IC50 [10]: ≤ 0.074 µM
- IC50 [11]: ≤ 0.16 µM
- IC50 [12]: > 50 µM

Structure (SMILES): CC(C)(C)c1ccc(N(C(=O)c2ccco2)C(C(=O)NC2CC2)c2cccnc2)cc1 (centres undefined)
- CC50 at 120 h [1]: 52.8 µM

Structure (SMILES): C[C@H](NC(=O)C(c1cccnc1)N(C(=O)c1c[nH]cn1)c1ccc(-c2ccccc2)cc1)c1ccccc1 (some centres undefined)
- EC50 (SARS-CoV-2): 13.1 µM
- CC50 at 120 h [1]: 129 µM
- selectivity ratio [2]: 9.9

Structure (SMILES): CC(C)(C)c1ccc(N(C(=O)c2ccco2)C(C(=O)NC2CCCCC2)c2cccnc2)cc1 (centres undefined)
- CC50 at 120 h [1]: 18.2 µM
- IC50 [3]: 2.39 µM

Structure (SMILES): C[C@H](NC(=O)C(c1cccnc1)N(C(=O)c1ccco1)c1ccc(-c2ccccn2)cc1)c1ccccc1 (some centres undefined)
- CC50 at 120 h [1]: 236 µM

Structure (SMILES): C[C@H](NC(=O)[C@@H](c1cccnc1)N(C(=O)c1ccco1)c1ccc(-c2ccccc2)cc1)c1ccccc1
- Kd [13]: 9.43 µM
- CC50 at 120 h [1]: > 100 µM
- IC50 (Procathepsin L [14]): 10.5 µM
- IC50 [3]: 0.2 µM
- IC50 [15]: 6 µM
- IC50 [16]: 0.27 µM
- IC50 [17]: > 60 µM

Structure (SMILES): CC(C)(C)NC(=O)C(c1cccnc1)N(C(=O)c1ccco1)c1ccc(C(C)(C)C)cc1 (centres undefined)
- EC50 (SARS-CoV-2): > 20 µM
- CC50 at 120 h [1]: > 125 µM

Structure (SMILES): CC(C)(C)NC(=O)C(c1c[nH]cn1)N(C(=O)c1ccco1)c1ccc(C(C)(C)C)cc1 (centres undefined)
- IC50 [3]: > 20 µM

Structure (SMILES): C[C@H](NC(=O)C(c1cccnc1)N(C(=O)c1ccno1)c1ccc(C2CCCCC2)cc1)c1ccccc1 (some centres undefined)
- CC50 at 120 h [1]: 17.5 µM

Structure (SMILES): C[C@H](NC(=O)[C@H](c1cccnc1)N(C(=O)c1ccco1)c1ccc(-c2ccccc2)cc1)c1ccccc1
- IC50 [3]: > 20 µM

Structure (SMILES): Cc1ccc(S(=O)(=O)CNC(=O)C(c2cccnc2)N(C(=O)c2ccco2)c2ccc(C(C)(C)C)cc2)cc1 (centres undefined)
- IC50 [3]: > 20 µM

Structure (SMILES): CC(C)(C)c1ccc(N(C(=O)c2ccco2)C(C(=O)NC2CCCC2)c2cccnc2)cc1 (centres undefined)
- CC50 at 120 h [1]: 101 µM

Structure (SMILES): O=C(NCC(c1ccccc1)c1ccccc1)C(c1cccnc1)N(C(=O)c1ccco1)c1ccc(-c2ccccc2)cc1 (centres undefined)
- CC50 at 120 h [1]: > 200 µM

Structure (SMILES): O=C(NC1CC1)C(c1cccnc1)N(C(=O)c1ccco1)c1ccc(-c2ccccc2)cc1 (centres undefined)
- IC50 [3]: 12.1 µM

Structure (SMILES): C[C@H](NC(=O)C(c1cccnc1)N(C(=O)c1ccco1)c1ccc(-c2ccccc2)cc1)c1ccccc1 (some centres undefined)
- EC50 (SARS-CoV-2): 1.61 µM
- CC50 at 120 h [1]: > 200 µM
- IC50 [3]: 0.66 µM

Structure (SMILES): O=C(NC1CCCCC1)C(c1cccnc1)N(C(=O)c1ccco1)c1ccc(-c2ccccc2)cc1 (centres undefined)
- CC50 at 120 h [1]: 53.5 µM
